In the assay the target is T1, CYP6A8 (Drosophila melanogaster, UniProt Q27593).
T1 sequence (Q27593 1-506): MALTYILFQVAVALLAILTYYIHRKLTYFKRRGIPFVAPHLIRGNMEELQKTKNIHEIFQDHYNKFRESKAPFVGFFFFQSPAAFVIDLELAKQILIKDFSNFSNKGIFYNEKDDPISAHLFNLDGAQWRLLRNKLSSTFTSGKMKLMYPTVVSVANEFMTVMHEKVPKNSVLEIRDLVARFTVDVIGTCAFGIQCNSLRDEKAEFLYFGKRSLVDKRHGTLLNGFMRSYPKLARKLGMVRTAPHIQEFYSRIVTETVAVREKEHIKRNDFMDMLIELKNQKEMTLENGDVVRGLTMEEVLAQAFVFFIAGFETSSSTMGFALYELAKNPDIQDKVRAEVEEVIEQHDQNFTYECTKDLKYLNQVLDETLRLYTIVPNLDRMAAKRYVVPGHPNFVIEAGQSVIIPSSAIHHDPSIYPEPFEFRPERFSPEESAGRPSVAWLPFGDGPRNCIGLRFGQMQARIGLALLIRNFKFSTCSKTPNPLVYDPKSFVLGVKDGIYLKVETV
The experiment in a line: UV-visible spectral binding titration. In short, it runs like this:
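Recombinant C-terminally His6-tagged CYP6A8 was expressed in E. coli from pCW and purified by Ni2+-NTA chromatography. Enzyme was diluted to 1 µM in 100 mM potassium phosphate (pH 7.6) and split between sample and reference cuvettes. Fatty acid was added stepwise and 350–500 nm difference spectra were recorded. Kd was derived by plotting the peak-to-trough absorbance difference against ligand concentration.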
With `CCCCCCCCCC(=O)O` [capric acid], the Kd stood at 144 ± 20 µM.

Regarding `CCCCCCCCCCCC(=O)O` [lauric acid], the Kd was 28 ± 4 µM. Under `CCCCCCCC(=O)O` [octanoic acid] stands 713 ± 46 µM.

(Values after article PMC9810445 (Biomolecules & Therapeutics, 2022).)
